Measurements: ChEMBL document CHEMBL1149473, “Anti-AIDS agents 69. Moronic acid and other triterpene derivatives as novel potent anti-HIV agents” (J Med Chem, 2006)
Active and inactive are the calls of the source. The rule behind the calls is not given here.

Columns and labels:
MT4 [1] = test: Antiviral activity against HIV1 NL4-3 replication in human MT4 cells; type: functional, cell-based; conditions: NL4-3, MT4
Procedure, shortened: (§1)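 MT4 cells were infected with HIV-1 at MOI 0.01 using the strain named in the line. NL4-3 is a T-cell adapted X4 wild-type virus. PI-R is M46I/L63P/V82T/I84V, resistant to multiple protease inhibitors. Supernatants were collected on day 4 postinfection for p24 ELISA. EC50 = concentration inhibiting replication by 50%.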

MT4 [2] = test: Antiviral activity against HIV1 PI-R replication in human MT4 cells; type: functional, cell-based; procedure, shortened: as §1
MT4 [3] = test: Antiviral activity against HIV1 FHR2 replication in MT4 cells; type: functional, cell-based; conditions: Homo sapiens; procedure, shortened: as §1
MT4 [4] = test: Cytotoxicity against human MT4 cells; type: functional, cell-based
Procedure, shortened: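 Cytotoxicity was measured in MT4 cells and given as IC50, the concentration decreasing viable cell number by 50%.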

MT4 [5] = test: Antiviral activity against HIV1 NL4-3 in MT4 cells; type: functional, cell-based; conditions: for EC50: Homo sapiens, NL4-3, MT4; procedure, shortened: as §1
[6] = Therapeutic index, IC50 for MT-4/EC50 for HIV1 NL4-3; conditions: human, MT-4 cells
H9 [7] = test: Antiviral activity against HIV1 3B in H9 lymphocytes; type: functional, cell-based; conditions: for EC50: Homo sapiens
Procedure, shortened: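 HIV-1 IIIB isolate (125 TCID50) added to H9 cells at 3 × 10⁵ cells/mL in RPMI 1640 with 10% fetal calf serum and L-glutamine, 37 °C, 5% CO2. Media replaced on days 1 and 4 postinfection. Supernatant p24 antigen capture on day 6. EC50 = concentration suppressing replication by 50%. AZT run as positive control each experiment.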

H9 [8] = test: Cytotoxicity against human H9 lymphocytes; type: functional, cell-based
Procedure, shortened: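 Mock-infected H9 cells were treated in parallel with the antiviral plates under identical conditions, without virus, and were read by XTT on day 6. IC50 = concentration toxic to 50% of mock-infected cells.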

[9] = Therapeutic index, IC50 for H9/EC50 for HIV 3B; type: cell-based; conditions: human, H9 cells; read-out: Ratio IC50/EC50
Procedure, shortened: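 Therapeutic index is IC50 divided by EC50. IC50 is the XTT toxicity in mock-infected H9 cells. EC50 is the 50% suppression of p24 in HIV-1 IIIB-infected H9 cells at day 6.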

[10] = Cytotoxicity against COS-TZM fused cells; type: functional, cell-based
Procedure, shortened: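 Cytotoxicity was determined as IC50 in a one-day assay, matching the fusion assay duration. The highest concentration tested was 10 µg/mL.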

[11] = Inhibition of membrane fusion between HIV1 NL4-3 envelope gene expressing COS cells and TZM cells; type: functional, cell-based
Procedure, shortened: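 COS cells were electroporated with pSRHS carrying the HIV-1 NL4-3 envelope genes (2 µg per 10⁶ cells, 950 µF, 150 V) and cultured 1 day. They were then mixed with TZM cells (10⁴ COS : 10 × 10⁴ TZM) with compound at various concentrations, 37 °C, 24 h. Luciferase read-out. EC50 = 50% inhibition of envelope-mediated fusion.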

MT4 [12] = test: Cytotoxicity against human MT4 cells at 5 uM; type: functional, cell-based
MT4 [13] = test: Antiviral activity against HIV1 FHR2 replication in MT4 cells at 5 uM; type: functional, cell-based

In the case of `Cc1cn([C@H]2C[C@H](N=[N+]=[N-])[C@@H](CO)O2)c(=O)[nH]c1=O` [ZIDOVUDINE], the EC50 (MT4 [1]) is reported as 13 nM, the EC50 (MT4 [2]) is reported as 19 nM and the EC50 (MT4 [3]) is reported as 19 nM. For the same molecule, the IC50 (MT4 [4]) was over 37500 nM.

`C=C(C)[C@@H]1CC[C@]2(C(=O)N[C@@H](CC(C)C)C(=O)O)CC[C@]3(C)[C@H](CC[C@@H]4[C@@]5(C)CC[C@H](OC(=O)CC(C)(C)C(=O)O)C(C)(C)[C@@H]5CC[C@]43C)[C@@H]12` gave an EC50 (MT4 [1]) of 10 nM, an EC50 (MT4 [2]) of 6 nM and an EC50 (MT4 [3]) of 50 nM. It also gave an IC50 (MT4 [4]) of 12200 nM, an EC50 (MT4 [5]) of 10 nM and a selectivity ratio [6] of over 1220.

In the case of `CC(C)C[C@H](NC(=O)[C@@]1(C)CC[C@]2(C)CC[C@]3(C)C(=CC(=O)[C@@H]4[C@@]5(C)CC[C@H](OC(=O)CC(C)(C)C(=O)O)C(C)(C)[C@@H]5CC[C@]43C)[C@@H]2C1)C(=O)O`, the Activity (H9 [7]) is reported as “inactive” and the Activity (MT4 [5]) is reported as “inactive”.

In the case of `CC(C)(CC(=O)O)CC(=O)O[C@H]1CC[C@]2(C)[C@H]3CC=C4[C@@H]5CC(C)(C)CC[C@]5(C(=O)O)CC[C@@]4(C)[C@]3(C)CC[C@H]2C1(C)C`, the Activity (H9 [7]) is reported as “inactive” and the Activity (MT4 [5]) is reported as “inactive”.

With `CC1(C)CC[C@]2(C(=O)O)CC[C@]3(C)C(=CC[C@@H]4[C@@]5(C)CC[C@H](OC(=O)CC(C)(C)C(=O)O)C(C)(C)[C@@H]5CC[C@]43C)[C@@H]2C1` the IC50 (H9 [8]) was over 42700 nM, the selectivity ratio [9] was over 133 and the EC50 (H9 [7]) was 320 nM. For the same molecule, the IC50 (MT4 [4]) was 20200 nM, the EC50 (MT4 [5]) was 8300 nM and the selectivity ratio [6] was 2.4.

Molecule `C=C(C)[C@@H]1CC[C@]2(C(=O)NCCCCCCCC(=O)N[C@@H](CC(C)C)[C@H](O)CC(=O)O)CC[C@]3(C)[C@H](CC[C@@H]4[C@@]5(C)CC[C@H](O)C(C)(C)[C@@H]5CC[C@]43C)[C@@H]12` has an IC50 [10] of over 13200 nM and an EC50 [11] of 8.6 nM.

In the case of `CC(C)C[C@H](NC(=O)[C@]12CCC(C)(C)C=C1[C@H]1CC[C@@H]3[C@@]4(C)CC[C@H](OC(=O)CC(C)(C)C(=O)O)C(C)(C)[C@@H]4CC[C@@]3(C)[C@]1(C)CC2)C(=O)O`, the IC50 (H9 [8]) is reported as over 42700 nM, the IC50 [10] is reported as over 14300 nM and the EC50 (MT4 [1]) is reported as 8.5 nM. For the same molecule, the EC50 (MT4 [2]) was 21 nM, the selectivity ratio [9] was over 2740 and the EC50 (MT4 [3]) was 130 nM. It also gave an EC50 (H9 [7]) of 15.6 nM, an IC50 (MT4 [4]) of 22500 nM and an EC50 (MT4 [5]) of 8.5 nM. It also gave a selectivity ratio [6] of 2650 and an EC50 [11] of 3580 nM.

`C=C(C)[C@@H]1CC[C@]2(C)CC[C@]3(C)[C@H](CC[C@@H]4[C@@]5(C)CC[C@H](OC(=O)CC(C)(C)C(=O)O)C(C)(C)[C@@H]5CC[C@]43C)[C@@H]12` showed an IC50 (H9 [8]) of over 45100 nM, a selectivity ratio [9] of over 17.2 and an EC50 (H9 [7]) of 2600 nM. For the same molecule, the IC50 (MT4 [4]) was over 36100 nM, the EC50 (MT4 [5]) was 21600 nM and the selectivity ratio [6] was over 1.7.

`C=C(C)[C@@H]1CC[C@]2(C(=O)NCCCCCCCCCCC(=O)O)CC[C@]3(C)[C@H](CC[C@@H]4[C@@]5(C)CC[C@H](OC(=O)CC(C)(C)C(=O)O)C(C)(C)[C@@H]5CC[C@]43C)[C@@H]12` showed an IC50 (MT4 [4]) of 11000 nM, an EC50 (MT4 [5]) of 7 nM and a selectivity ratio [6] of 1570.

In the case of `CC(C)(CC(=O)O[C@H]1CC[C@]2(C)[C@H]3C(=O)C=C4[C@@H]5C[C@@](C)(C(=O)O)CC[C@]5(C)CC[C@@]4(C)[C@]3(C)CC[C@H]2C1(C)C)C(=O)O`, the Activity (H9 [7]) is reported as “inactive” and the Activity (MT4 [5]) is reported as “inactive”.

`C[C@H]1[C@H](C)CC[C@]2(C(=O)O)CC[C@]3(C)C(=CC[C@@H]4[C@@]5(C)CC[C@H](OC(=O)CC(C)(C)CC(=O)O)C(C)(C)[C@@H]5CC[C@]43C)[C@H]12` gave an IC50 (H9 [8]) of 28500 nM, a selectivity ratio [9] of 42 and an EC50 (H9 [7]) of 680 nM. The Activity (MT4 [5]) was “inactive”.

With `C=C(C)[C@@H]1CC[C@]2(C(=O)O)CC[C@]3(C)[C@H](CC[C@@H]4[C@@]5(C)CC[C@H](OC(=O)CC(C)(C)C(=O)O)C(C)(C)[C@@H]5CC[C@]43C)[C@@H]12` [BEVIRIMAT] the IC50 (H9 [8]) was over 42800 nM, the IC50 [10] was over 17100 nM and the EC50 (MT4 [1]) was 96 nM. It also gave an EC50 (MT4 [2]) of 430 nM, a selectivity ratio [9] of over 6250 and an IC50 (MT4 [12]) of over 5000 nM. For the same molecule, the Activity (MT4 [13]) was “inactive”, the EC50 (H9 [7]) was 7 nM and the EC50 (MT4 [5]) was 96 nM. It also gave a selectivity ratio [6] of over 52 and an EC50 [11] of over 17100 nM.

In the case of `CC1(C)C=C2[C@H]3CC[C@@H]4[C@@]5(C)CC[C@H](OC(=O)CC(C)(C)C(=O)O)C(C)(C)[C@@H]5CC[C@@]4(C)[C@]3(C)CC[C@@]2(C(=O)NCCCCCCCCCCC(=O)O)CC1`, the IC50 (H9 [8]) is reported as 24000 nM, the IC50 [10] is reported as over 13000 nM and the selectivity ratio [9] is reported as 3400. For the same molecule, the EC50 (H9 [7]) was 7 nM, the IC50 (MT4 [4]) was 19500 nM and the EC50 (MT4 [5]) was 110 nM. For the same molecule, the selectivity ratio [6] was 177 and the EC50 [11] was 5210 nM.

`CC(C)C[C@@H](CO)NC(=O)[C@]12CCC(C)(C)C=C1[C@H]1CC[C@@H]3[C@@]4(C)CC[C@H](OC(=O)CC(C)(C)C(=O)O)C(C)(C)[C@@H]4CC[C@@]3(C)[C@]1(C)CC2` showed an IC50 (H9 [8]) of over 42700 nM, an IC50 [10] of over 14600 nM and an EC50 (MT4 [1]) of 45 nM. It also gave an EC50 (MT4 [2]) of 88 nM, a selectivity ratio [9] of over 2500 and an EC50 (MT4 [3]) of 2780 nM. It also gave an EC50 (H9 [7]) of 17 nM, an IC50 (MT4 [4]) of 23500 nM and an EC50 (MT4 [5]) of 45 nM. It also gave a selectivity ratio [6] of 522 and an EC50 [11] of 5850 nM.

For `C[C@H]1[C@H](C)CC[C@]2(C(=O)O)CC[C@]3(C)C(=CC[C@@H]4[C@@]5(C)CC[C@H](OC(=O)CC(C)(C)C(=O)O)C(C)(C)[C@@H]5CC[C@]43C)[C@H]12`, the IC50 (H9 [8]) was 28500 nM, the selectivity ratio [9] was 360 and the EC50 (H9 [7]) was 79 nM. It also gave an IC50 (MT4 [4]) of 21000 nM, an EC50 (MT4 [5]) of 8300 nM and a selectivity ratio [6] of 2.5.

Work on `CC1(C)C=C2[C@H]3CC[C@@H]4[C@@]5(C)CC[C@H](OC(=O)C(C)(C)CC(=O)O)C(C)(C)[C@@H]5CC[C@@]4(C)[C@]3(C)CC[C@@]2(C(=O)NCCCCCCCCCCC(=O)O)CC1` yielded an IC50 (H9 [8]) of over 32600 nM, a selectivity ratio [9] of over 3.5 and an EC50 (H9 [7]) of 9300 nM. The Activity (MT4 [5]) was “inactive”.
